# Assay outcomes as filed in PubChem.
# Sampled rows, rich in hits. Any-hit rate of the full collection: about 2.8%.
# TNAP inh hi DEA – human TNAP enzyme inhibitors, primary screen, biochemical, luminescent, high phosphate acceptor level, uHTS; purified TNAP, CDP-star luminescence, 1 M DEA; Alkaline phosphatase, tissue-nonspecific isozyme (Homo sapiens), P05186; 200,000 tested, 0.03% active; inhibition, % at 20 µM;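 active = over 50% inhibition of tissue-nonspecific alkaline phosphatase at 20 µM in the single-dose screen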;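 also: plate controls were DMSO wells for no effect and EDTA-quenched wells as full inhibition for full effect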
# Target sequence (P05186 whole entry, looked up): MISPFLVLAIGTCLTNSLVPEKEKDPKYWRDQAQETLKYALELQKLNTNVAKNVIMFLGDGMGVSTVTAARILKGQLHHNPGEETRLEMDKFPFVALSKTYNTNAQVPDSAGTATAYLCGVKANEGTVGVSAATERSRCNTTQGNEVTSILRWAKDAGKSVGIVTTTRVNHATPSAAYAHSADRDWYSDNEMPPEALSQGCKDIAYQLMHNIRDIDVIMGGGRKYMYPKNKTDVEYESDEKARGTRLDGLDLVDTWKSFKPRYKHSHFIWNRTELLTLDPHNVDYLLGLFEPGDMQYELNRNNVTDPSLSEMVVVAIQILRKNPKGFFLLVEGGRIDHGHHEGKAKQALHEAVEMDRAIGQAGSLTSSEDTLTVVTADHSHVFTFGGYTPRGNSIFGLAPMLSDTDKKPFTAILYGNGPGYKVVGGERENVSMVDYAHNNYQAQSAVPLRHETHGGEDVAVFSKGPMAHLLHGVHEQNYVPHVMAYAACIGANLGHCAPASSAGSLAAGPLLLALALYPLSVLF
# BB579 growth dn – growth inhibitors of yeast BB579 in restrictive medium, primary screen, yeast lifespan-shortening project, S. cerevisiae; inhibition, % at 10 µM; OD615, 48 h; 140,000 tested, 0.51% active;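 active = inhibition above a set limit, 3 SD over the mean compound inhibition, cut at about 44% in these data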
#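 Detection: OD615 turbidity measurement; Material: Saccharomyces cerevisiae DeaD strain BB579, replicative lifespan model yeast; Timing: 48 h exposure, 30 °C; Doses: single 10 µM dose; Medium: CSMM-D restrictive synthetic medium containing dextrose (glucose); Controls: amphotericin B at 10 µg/mL as positive control.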
# TNAP act hiacc – TNAP activators at high phosphate acceptor level, primary screen, biochemical, luminescence, uHTS. 200,000 tested, under 10 active. Alkaline phosphatase, tissue-nonspecific isozyme (Homo sapiens), P05186. activation factor at 20 µM. purified TNAP, CDP-star luminescence, 1 M DEA, 30 min; stronger effect = higher value; 0 = EDTA background, 1 = DMSO-only activity;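 active = activation factor at least 2 at 20 µM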
#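 Measured by: Luminescent substrate turnover signal | Test system: Human TNAP | Input: TNAP 1/800 final | Dosing: 20 µM single point | Schedule: 30 min, room temperature | Controls: EDTA wells as negative control, DMSO wells as positive control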
# RAM inhibit – inhibitors of the yeast RAM network, primary screen, dse1pr::URA3 reporter, 5-FOA selection | AID 868, 2007 | 190,000 tested, 1.8% active | inhibition, % at 50 µM | S. cerevisiae dse1pr::URA3 reporter, 5-FOA growth OD615, 2 d; analog-sensitive cbk1-as2 kinase mutant strain;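 active = inhibition above a set limit, 3 SD over mean compound inhibition, cut at about 8.4% in these data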;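 also: 0% = DMSO-only wells with no growth and 100% = 10 µM 1-NA-PP1 full growth; inhibition rescues growth on 5-FOA so higher OD means more RAM inhibition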
# Yeast life ext – compounds extending yeast replicative lifespan, primary screen, S. cerevisiae, OD615; 130,000 tested, 0.68% active; AID 775, 2007; inhibition of the nicotinamide effect, % at 10 µM; S. cerevisiae growth with nicotinamide; deaD strain in restrictive glucose medium;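 active = inhibition above a set limit, placed 3 SD over the median of all compounds, cut at about 26% in these data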;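 also: 0% = nicotinamide-treated wells and 100% = cells grown without nicotinamide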
#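 Test system: DeaD-strain S. cerevisiae / Buffer or medium: restrictive glucose medium / Also added: nicotinamide 1.5 mM / Doses: one concentration, 10 µM, DMSO 0.25% / Schedule: 48 h at 30 °C / Signal: OD615 measurement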
# TNAP inh noacc – human TNAP enzyme inhibitors, primary screen, biochemical, luminescent, no phosphate acceptor, uHTS | inhibition, % at 20 µM | purified TNAP, CDP-star luminescence, 30 min | 200,000 tested, 0.26% active | Alkaline phosphatase, tissue-nonspecific isozyme (Homo sapiens), P05186;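 active = tissue-nonspecific alkaline phosphatase inhibition above about 50% at 20 µM in the single-dose screen, limit read from the data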;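 also: 0% = DMSO negative control and 100% = EDTA positive control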
# * = called active by the depositor; · = not tested or not shown.
SMILES,TNAP inh hi DEA,BB579 growth dn,TNAP act hiacc,RAM inhibit,Yeast life ext,TNAP inh noacc
COc1ccc(Nc2nc(CN3CCOCC3)nc3sc4c(c23)CCC(C)C4)cc1OC (stereo unspecified),-6,-11,1.1,-1,1,-19
CCOC(=O)Cc1nnc(NC(=O)C(CC)Sc2nnc3c4ccccc4n(C)c3n2)s1 (stereo unspecified),-4,-10,1,4,-8,-4
CCCCNC(=S)NCc1ccc2c(c1)cc(C)n2C,-4,45*,1,6,-2,-10
O=C(/C=C/c1ccc(Br)cc1)Nc1ccc(S(=O)(=O)Nc2ncccn2)cc1,0,·,1,9.8*,·,2
COc1ccc(OCCNC2CCCC2)cc1,-1,71*,1,0,6,21
Cc1cccc(NC(=O)c2sc(NC(=O)c3ccco3)c(C#N)c2C)c1C,-8,-10,1.1,5,-4,-6
CC(C)[C@H](NC(=O)OC(C)(C)C)c1nnc(SCC(=O)Nc2ccc(Br)cc2)o1,-2,-75,1,0,-17,-18
COCC(C)NC(=O)COc1ccc(Cl)cc1Cl (stereo unspecified),-1,-16,1,0,-7,-7
CC(C)C(C(=O)O)N1C(=O)/C(=C/c2cccn2C)SC1=S (stereo unspecified),29,-34,0.7,-1,42*,25
COc1ccc2cnnc(SCC(=O)Nc3ccc(C(C)=O)cc3)c2c1OC,-1,-5,1,2,1,-12
CC(=O)Nc1cccc(-c2nnc3c4ccccc4c(C)nn23)c1,0,·,1,0,·,-5
Cc1c(-c2ccncc2)oc2ccc(Br)cc2c1=O,-4,·,1,1,·,-7
CCn1c(SCC(=O)Nc2ccc(C(=O)OC)cc2)nc2cccnc21,4,-46,1,4,·,3
CCCCCCOC(=O)C(C#N)c1nc2ccccc2nc1N1CCN(C)CC1 (stereo unspecified),5,-36,0.9,0,-25,12
COc1ccc(S(=O)(=O)Nc2ccc(S(=O)(=O)Nc3ccc(F)cc3)cc2)cc1C,-6,-8,1.1,9.6*,·,-12
Cc1ccc(-n2c(O)c(/C=N/n3cnnc3)c3ccccc3c2=O)cc1,1,-32,1,-1,-21,-7
Cc1nn(-c2ccccc2)c(C)c1/C=N/NC(=O)c1cc(-c2ccc(Cl)s2)[nH]n1,7,-39,0.9,3,-21,67*
COC(=O)/C(=C1/Oc2cc(C)oc(=O)c2S1)C(F)(F)F,2,-19,1,2,47*,-2
COc1ccc(C)cc1S(=O)(=O)Nc1ccc(F)cc1,-2,-1,1,0,-16,-8
COc1ccc(NCc2ccc([N+](=O)[O-])s2)c(OC)c1,4,100*,1,-1,-8,-1
Cc1ccc(Nc2nc3ccccc3nc2-n2nc(C)cc2C)cc1,-5,-54,1,8.7*,-5,-11
CCOC(=O)c1nn(-c2ccccc2C)c2nc(Nc3ccccc3)cc(=O)n12,-7,-7,1.1,8.4*,2,-7
Cc1cc(C(=O)CSc2ccc(F)cc2)cc(C)c1OC(=S)N(C)C,-3,-54,1,8.8*,-6,-13
O=C1/C(=C\c2ccc3c(c2)OCO3)CCC/C1=C/c1ccc2c(c1)OCO2,1,-19,1,8,-5,-10
c1ccc2c(N3CCCCC3)nc(N3CCCCC3)nc2c1,-6,16,1.1,-1,-9,-8
SMILES,TNAP inh hi DEA,BB579 growth dn,TNAP act hiacc,RAM inhibit,Yeast life ext,TNAP inh noacc
CCOc1ccc(Cl)cc1S(=O)(=O)N1CCN(c2ccc(F)cc2)CC1,-6,-32,1.1,9.0*,-4,-3
CC(C)(C)[C@@H]1C=C(C(=O)Nc2ccccc2)O[C@H](OCc2ccc(CO)cc2)C1,-2,·,1,8.5*,·,-1
CC(C)CSc1n[nH]c(N)n1,-1,·,1,0,·,50*
CC(C)NC(=O)c1ccc(-n2nc(C(F)(F)F)c3c2CCCC3)cc1,-3,1,1,3,5,-5
C=CCSc1ncc(-c2ccccc2)cn1,-1,·,1,0,·,-5
Cc1cc(C(=O)Nc2nnc(-c3ccccc3)s2)no1,-6,-39,1.1,3,27*,-4
Cc1nn(-c2ccccc2)c(N)c1C(O)(CC(=O)C(F)(F)F)C(F)(F)F (stereo unspecified),3,-42,1,9.0*,2,-2
COc1ccccc1CN(Cc1nc2ccccc2c(=O)[nH]1)C(=O)Nc1cccc(C)c1,-9,6,1.1,4,66*,-7
COc1ccc(-c2nnc3c4ccccc4c(C)nn23)cc1,-6,49*,1.1,1,-5,-15
CCC(=O)n1nc(-c2ccccc2)nc1N,-6,3,1.1,0,-22,40
COC(=O)c1ccc(Oc2c(Cl)cccc2[N+](=O)[O-])cc1,0,-6,1,4,3,-1
Cn1c(-c2ccc(F)cc2)cnc1NCc1ccc(F)cc1,0,-59,1,2,9,-9
O=C(Nc1n[nH]c(C2CCCCC2)n1)C1CCCCC1,-1,-34,1,0,-1,72*
Cc1nn(-c2ccccc2)c(C)c1/C=N/NC(=O)c1cc(C23CC4CC(CC(C4)C2)C3)[nH]n1,-8,-12,1.1,-1,-4,73*
Cc1cccc(C)c1OCc1nnc2c3cnn(C)c3ncn12,-2,-19,1,1,-10,74*
O=C1NN(c2ccccc2)C(=O)/C1=C/c1coc2ccccc2c1=O,14,-14,0.9,-1,26*,0
CC1CCCC(NC(=O)CCCn2c(=S)[nH]c3ccccc3c2=O)C1C (stereo unspecified),-3,·,1,9.0*,·,-11
CCN(CC)c1ccc(N2C(=O)/C(=C/c3cccs3)SC2=S)cc1,6,-21,0.9,4,0,0
